What was measured:
[1] = type: in vivo; details: human, plasma, po, 75 mg, 75 mg oral, fed, healthy Indian subjects, mean ±SD; for AUC(0-t): AUC 0–48, reference formulation (TAMIFLU); for AUC(0-inf): reference formulation (TAMIFLU); for half-life: t1/2, reference formulation (TAMIFLU)
In short: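 Healthy Indian volunteers (n=42), fed, single oral 75 mg capsule of test compound, test and reference formulations over two periods. Blood taken 0–48 h into K3EDTA tubes on ice (<10 °C). Plasma mixed 95:5 v/v with dichlorvos stock (4 mg/mL) and stored at −20 °C, then below −70 °C. Parent and carboxylate metabolite measured by validated LC–MS/MS. Calibration ranges were 0.5–200 and 2.0–800 ng/mL.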

[2] = cited from earlier work
[3] = cited from earlier work; for renal excretion (share of dose): 100 mg dose, as OSTC or as unchanged drug
[4] = Stability of analytes in spiked human plasma and wet extract; type: physicochemical; details: for Mean stability sample ±SD: n=6
In short: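 Human blank plasma spiked at LQC (OST/OSTC 1.5/6.0 ng/mL) and HQC (160/640 ng/mL), with dichlorvos as esterase inhibitor. Bench top (room temperature), autosampler (wet extract), freeze-thaw and long term (−20 °C, −70 °C) stability were tested, six replicates per level. Samples were thawed in an ice bath below 10 °C and extracted. Stability was read as analyte/IS area ratio by LC–MS/MS against freshly prepared comparison standards.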

[5] = hydrolysis controlled; cited from earlier work
[6] = following oral administration of OST in healthy volunteers
[7] = Bench top stability (ambient temperature), 12 h, HQC (160/640 ng/mL OST/OSTC)
[8] = Bench top stability (ambient temperature), 12 h, HQC, vs comparison samples
[9] = Bench top stability (ambient temperature), 12 h, LQC (1.5/6.0 ng/mL OST/OSTC)
[10] = Bench top stability (ambient temperature), 12 h, LQC, vs comparison samples
[11] = Freeze & thaw stability in plasma, 5 cycles, −20 °C, HQC
[12] = Freeze & thaw stability in plasma, 5 cycles, −20 °C, LQC
[13] = Freeze & thaw stability in plasma, 5 cycles, −70 °C, HQC
[14] = Freeze & thaw stability in plasma, 5 cycles, −70 °C, LQC
[15] = Long term stability in plasma: 61 days, −20 °C, HQC
[16] = Long term stability in plasma: 61 days, −20 °C, LQC
[17] = Long term stability in plasma: 61 days, −70 °C, HQC
[18] = Long term stability in plasma: 61 days, −70 °C, LQC
[19] = Wet extract stability (5 °C), 25 h, HQC
[20] = Wet extract stability (5 °C), 25 h, LQC
[21] = Wet extract stability (25 °C), 10 h, HQC
[22] = Wet extract stability (25 °C), 10 h, LQC

SMILES	AUC(0-t) [1] [ng·h/mL]	AUC(0-inf) [1] [ng·h/mL]	half-life [1] [h]	renal excretion (share of dose) [3] [%]	Mean stability sample ±SD [4, 7] [ng/mL]	Change (%) [4, 8] [%]	Mean stability sample ±SD [4, 9] [ng/mL]	Change (%) [4, 10] [%]	Change (%) [4, 11] [%]	Mean stability sample ±SD [4, 11] [ng/mL]	Change (%) [4, 12] [%]	Mean stability sample ±SD [4, 12] [ng/mL]	Change (%) [4, 13] [%]	Mean stability sample ±SD [4, 13] [ng/mL]	Change (%) [4, 14] [%]	Mean stability sample ±SD [4, 14] [ng/mL]	Change (%) [4, 15] [%]	Mean stability sample ±SD [4, 15] [ng/mL]	Change (%) [4, 16] [%]	Mean stability sample ±SD [4, 16] [ng/mL]	other results
CCC(CC)O[C@@H]1C=C(C(=O)O)C[C@H](N)[C@H]1NC(C)=O [Oseltamivir carboxylate, oseltamivir carboxylate]	3900 ± 721	3990 ± 729	7.5 ± 0.96	63	653.1 ± 23.7	1.40	5.841 ± 0.495	1.40	−1.57	626.2 ± 22.7	−2.79	5.583 ± 0.553	−1.57	626.0 ± 25.6	0.35	5.762 ± 0.394	−0.85	698.4 ± 16.6	2.72	6.791 ± 0.273	protein bound [2]: about 43%; time to maximum plasma levels (Cmax) [3, 6]: ≤ 5 h; time until detectable in plasma [3, 6]: about 30 min; Change (%) [4, 17]: 0.43%; Mean stability sample ±SD [4, 17]: 707.4 ± 19.0 ng/mL; Change (%) [4, 18]: −1.82%; Mean stability sample ±SD [4, 18]: 6.492 ± 0.328 ng/mL; Change (%) [4, 19]: 0.47%; Mean stability sample ±SD [4, 19]: 647.2 ± 18.2 ng/mL; Change (%) [4, 20]: 4.55%; Mean stability sample ±SD [4, 20]: 5.983 ± 0.556 ng/mL; Change (%) [4, 21]: −0.31%; Mean stability sample ±SD [4, 21]: 642.4 ± 13.4 ng/mL; Change (%) [4, 22]: 5.77%; Mean stability sample ±SD [4, 22]: 6.050 ± 0.393 ng/mL
CCOC(=O)C1=C[C@@H](OC(CC)CC)[C@H](NC(C)=O)[C@@H](N)C1 [Oseltamivir, oseltamivir]	153 ± 35	163 ± 37	4.97 ± 3.27	3	167.0 ± 9.5	0.60	1.430 ± 0.043	2.14	−3.05	159.3 ± 9.1	−4.23	1.364 ± 0.075	−2.44	160.2 ± 5.4	1.41	1.442 ± 0.070	1.18	172.3 ± 3.9	−3.61	1.635 ± 0.096	stability of OST concentration in samples kept on ice [5]: up to 1 h; Change (%) [4, 17]: 0.59%; Mean stability sample ±SD [4, 17]: 171.1 ± 3.7 ng/mL; Change (%) [4, 18]: −1.81%; Mean stability sample ±SD [4, 18]: 1.632 ± 0.035 ng/mL; Change (%) [4, 19]: 1.81%; Mean stability sample ±SD [4, 19]: 169.2 ± 7.4 ng/mL; Change (%) [4, 20]: 5.71%; Mean stability sample ±SD [4, 20]: 1.481 ± 0.086 ng/mL; Change (%) [4, 21]: 3.61%; Mean stability sample ±SD [4, 21]: 172.1 ± 10.4 ng/mL; Change (%) [4, 22]: 4.29%; Mean stability sample ±SD [4, 22]: 1.460 ± 0.077 ng/mL
